Results on three compounds are retold here after PMC6310869 (CPT: Pharmacometrics & Systems Pharmacology, 2018).

Entries after “also recorded” stand apart in the source; their conditions may differ.

The target of one series is T1, CYP2B6 (Homo sapiens, UniProt P20813).
T1 sequence (P20813 1-491): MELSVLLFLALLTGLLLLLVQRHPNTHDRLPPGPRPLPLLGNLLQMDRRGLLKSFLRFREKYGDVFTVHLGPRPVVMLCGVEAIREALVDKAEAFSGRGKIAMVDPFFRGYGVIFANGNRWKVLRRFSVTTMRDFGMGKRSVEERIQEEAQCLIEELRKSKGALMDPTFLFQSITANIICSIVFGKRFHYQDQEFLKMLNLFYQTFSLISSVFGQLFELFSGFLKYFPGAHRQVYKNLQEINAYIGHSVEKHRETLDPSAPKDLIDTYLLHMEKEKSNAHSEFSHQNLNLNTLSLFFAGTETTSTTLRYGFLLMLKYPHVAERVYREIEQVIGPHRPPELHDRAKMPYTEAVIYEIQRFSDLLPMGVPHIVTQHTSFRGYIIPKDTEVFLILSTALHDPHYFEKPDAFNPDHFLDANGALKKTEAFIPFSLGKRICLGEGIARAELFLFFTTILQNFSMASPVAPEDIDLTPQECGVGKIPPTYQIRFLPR
It is filed as in vitro ADME. The conditions noted are these: pooled human liver microsomes, probe efavirenz (8-hydroxylation). (In general: Microsomes from liver hold many membrane-bound enzymes, among them those of drug oxidation.)

In series [1] the target is T2, CYP2D6 (Homo sapiens, UniProt P10635). The experiment in a line: In vitro time-dependent inhibition of CYP2D6. It is filed as in vitro ADME. The settings on record: in vitro data.
The test system of another series is CYP3A4 mRNA. Nature of the series: Induction in primary cultures of cryopreserved human hepatocytes. It is filed as cell-based. The settings on record: 1 μM, once daily for 3 days, 3 donors. In outline:
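Primary cultures of cryopreserved human hepatocytes, 3 white donors as independent evaluations. Dosed once daily for 3 days with test compound (1, 2.5, 10 μM), vehicle, 25 μM flumazenil (negative control) or 20 μM rifampicin (positive control). Cells lysed and total RNA harvested; CYP3A4 mRNA quantified by RT-PCR.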

Series [2] concerns CYP3A4/5. It is filed as in vitro ADME. The settings on record: human, pooled human liver microsomes, probe midazolam (1'-hydroxylation).
In series [3] the target is T2, CYP2D6. Nature of the series: Direct inhibition. It is filed as in vitro ADME.
The subject of a further series is human hepatocytes. Nature of the series: Cell integrity of hepatocyte cultures. It is filed as cell-based. The settings on record: for Lactate dehydrogenase release: 3 days. In outline:
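Cryopreserved primary human hepatocytes from 3 white donors, dosed once daily for 3 days with test compound (1, 2.5, 10 μM), vehicle, 25 μM flumazenil (negative control) or 20 μM rifampicin (positive control). Cell integrity judged by lactate dehydrogenase release into the culture medium and by microscopic review of morphology and confluency.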

The nature of series [4]: logP by shaking octanol/water, HPLC quantification. It is filed as physicochemical. In outline:
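Shake-flask method: octanol-saturated water holding test compound (~26 mg/mL) was shaken with an equal volume of water-saturated octanol for 1 hour at 23°C. Compound quantified by HPLC in each separated phase.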

The conditions of series [5]: patients; cited from earlier work.
A short description of series [6]: Clinical pharmacokinetics, phase I study in patients with solid tumors. The conditions noted are these: human, plasma, iv. It is filed as in vivo.
The test system of series [7] is CYP3A4/5. Nature of the series: Direct inhibition. It is filed as in vitro ADME. The conditions noted are these: human, pooled human liver microsomes, probe midazolam (1'-hydroxylation).
Series [8] is described as follows: Plasma protein binding in fresh human plasma by ultrafiltration. It is filed as in vitro ADME. In short, it runs like this:
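Fresh human plasma spiked with test compound at 5, 10 and 75 μg/mL and incubated 0.5 hours at 37°C. Ultrafiltration followed by LC-MS/MS of both the ultrafiltrate and the originally spiked plasma.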

The next series relates to CYP3A4. The conditions noted are these: ref Simcyp; cited from earlier work.
For a further series, the system named is CYP3A. The conditions noted are these: cited from earlier work.
Series [9] deals with T2, CYP2D6. The settings on record: ref Simcyp; cited from earlier work.

T2 sequence (P10635 whole entry): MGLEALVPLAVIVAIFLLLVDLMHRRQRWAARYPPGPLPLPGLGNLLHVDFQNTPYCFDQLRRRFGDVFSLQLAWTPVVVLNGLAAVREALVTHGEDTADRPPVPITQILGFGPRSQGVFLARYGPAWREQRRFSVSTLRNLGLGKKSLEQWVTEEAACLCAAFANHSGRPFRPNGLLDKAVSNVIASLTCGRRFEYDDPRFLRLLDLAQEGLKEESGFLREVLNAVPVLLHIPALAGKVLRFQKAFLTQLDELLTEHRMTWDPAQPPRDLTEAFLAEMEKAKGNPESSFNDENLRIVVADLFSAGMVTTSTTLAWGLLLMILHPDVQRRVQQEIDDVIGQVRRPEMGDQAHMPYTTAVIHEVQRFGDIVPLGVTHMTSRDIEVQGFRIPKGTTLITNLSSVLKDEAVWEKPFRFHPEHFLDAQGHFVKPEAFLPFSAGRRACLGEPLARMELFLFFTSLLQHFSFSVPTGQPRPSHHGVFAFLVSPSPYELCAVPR

For `Cn1c(COP(=O)(NCCBr)NCCBr)cnc1[N+](=O)[O-]` [Evofosfamide, [1‐methyl‐2‐nitro‐1H‐imidazole‐5‐yl] methyl N, N’‐bis [2‐bromoethyl] diamidophosphate], the results for the KI (inactivation) on CYP2B6 and with CYP3A4/5 [2] were 3200 µM and 370 µM, respectively. In addition, the kinact (in general, the rate constant of inactivation at saturating inhibitor) was 0.000533 s⁻¹ at CYP2B6 and 0.000417 s⁻¹ in the series with CYP3A4/5 [2]. For the same compound, at CYP2D6 [1], the “Time-dependent inhibition of CYP2D6” value is “not time‐dependent”. In addition, the “Effect on CYP3A4 mRNA” value in the series with CYP3A4 mRNA is “no increase; also recorded: No induction”. Moreover, the Ki (as a rule, the equilibrium dissociation constant of an inhibitor or competing ligand from its target) at CYP2D6 [3] came to 85.3 µM. Also, the “Microscopic evaluation of toxicity” value in the series with human hepatocytes (1 μM, day 3, some signs of toxicity in third preparation) is recorded as “no signs of toxicity in two of the three donor cells”; in the series with human hepatocytes (2.5 and 10 μM) it was “Toxicity was observed in all donor cells”. Besides, the Lactate dehydrogenase release result is given as “higher” in the series with human hepatocytes (10 μM, versus control incubations); “comparable to control incubations” in the series on human hepatocytes (1 and 2.5 μM). The logP (usually the decadic logarithm of the partition coefficient of the neutral form, usually between octanol and water) at 1 hour in [4] worked out at 0.92. The Elimination half-life in series [5] was 48.6 min. The distribution volume (Vd) – broadly, the apparent volume that relates the amount in the body to the concentration in plasma or blood – in [6] stood at 0.43 L/kg. Further, the clearance (usually the volume of plasma or blood freed of the substance per unit of time) in [6] was 1060 mL/min. The same compound displayed a Ki at 5 min in the series with CYP3A4/5 [7] of 141 µM. The fraction unbound (commonly free concentration divided by total concentration) at 0.5 h in [8] was 0.455.
Turning to `Cc1ncc2n1-c1ccc(Cl)cc1C(c1ccccc1F)=NC2` [Midazolam], the “fmCYP (fraction of substrate metabolized by CYP)” value in the series on CYP3A4 is given as 0.96. In the series with CYP3A, the “Fraction escaping gut metabolism in the absence of inhibitor (fG)” value is 0.57.
As to `COc1ccc2c(c1)[C@]13CCCC[C@@H]1[C@H](C2)N(C)CC3` [Dextromethorphan], on CYP2D6 [9], the “fmCYP (fraction of substrate metabolized by CYP)” value is listed as 0.72.
